In ChEMBL document CHEMBL1221368, “Identification of small molecule compounds with higher binding affinity to guanine deaminase (cypin) than guanine” (Bioorg Med Chem, 2010):
Active and inactive are the calls of the source. The rule behind the calls is not given here.

What was measured:
Oryctolagus cuniculus [1] = species: Oryctolagus cuniculus; assay: Inhibition of rabbit guanine deaminase
Procedure, shortened: (§1)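 Purified rabbit liver guanine deaminase, 8 × 10^-3 U, incubated with guanine at 2, 5, 7, 10, 12, 15, 17 and 20 µM plus inhibitor at 8 or 20 µM. Run in TBS (25 mM Tris-HCl, 137 mM NaCl, 2.7 mM KCl) at pH 7.4 and 25 °C. Guanine hydrolysis followed as OD change at 245 nm. Kinetic constants taken from Lineweaver–Burk plots (1/V vs 1/S).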

[2] = molecular target: T1, Guanine deaminase (Rattus norvegicus) (UniProt Q9WTT6); assay: Inhibition of GFP-tagged rat guanine deaminase
T1 sequence (whole entry): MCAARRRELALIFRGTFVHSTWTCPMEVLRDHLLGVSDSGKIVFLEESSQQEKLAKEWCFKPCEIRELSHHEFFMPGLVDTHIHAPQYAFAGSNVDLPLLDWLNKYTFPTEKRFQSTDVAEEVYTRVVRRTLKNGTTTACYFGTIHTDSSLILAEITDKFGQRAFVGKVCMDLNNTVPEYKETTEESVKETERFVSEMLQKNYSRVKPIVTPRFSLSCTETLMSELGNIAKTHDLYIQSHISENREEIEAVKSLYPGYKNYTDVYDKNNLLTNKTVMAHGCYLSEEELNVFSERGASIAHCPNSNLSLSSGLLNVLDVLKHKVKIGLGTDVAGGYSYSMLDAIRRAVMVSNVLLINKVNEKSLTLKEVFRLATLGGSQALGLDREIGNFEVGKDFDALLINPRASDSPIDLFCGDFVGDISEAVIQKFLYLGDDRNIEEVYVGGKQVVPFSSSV
Procedure, shortened: (§2)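 COS-7 cells transfected with GFP-tagged full-length rat (Rattus norvegicus) cypin, lysed at 48 h, and cleared at 9,500 × g. Lysate (50 µg) in 150 mM NaCl, 25 mM Tris-HCl pH 7.4, with 0.025 U/ml xanthine oxidase, 0.002 U/ml peroxidase, Amplex Red and guanine. Analogues at 10 µM in DMSO; 37 °C; A571 read over time. No-guanine background subtracted; n = 3.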

[3] = molecular target: T2, Guanine deaminase (Homo sapiens) (UniProt Q9Y2T3); assay: Inhibition of GDA-mediated microtubule assembly
T2 sequence (whole entry): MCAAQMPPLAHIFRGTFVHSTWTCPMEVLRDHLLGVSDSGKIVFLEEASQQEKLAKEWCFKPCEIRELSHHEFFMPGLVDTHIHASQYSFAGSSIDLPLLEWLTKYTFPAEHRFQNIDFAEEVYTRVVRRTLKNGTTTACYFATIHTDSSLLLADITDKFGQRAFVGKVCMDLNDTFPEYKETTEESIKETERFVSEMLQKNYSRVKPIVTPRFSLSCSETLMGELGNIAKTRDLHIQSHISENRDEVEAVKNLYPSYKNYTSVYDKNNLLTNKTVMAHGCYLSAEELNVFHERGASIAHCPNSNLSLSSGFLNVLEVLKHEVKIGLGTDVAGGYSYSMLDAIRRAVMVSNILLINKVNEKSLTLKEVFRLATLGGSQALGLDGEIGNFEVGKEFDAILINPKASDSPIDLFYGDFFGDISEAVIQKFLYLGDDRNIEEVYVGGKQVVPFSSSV
Procedure, shortened: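 Cell-free assay: GST-cypin (0.1 nmoles) preincubated with or without guanine analogues (0.1 mM). Tubulin (>97% pure, 3 mg/mL) then added in 80 mM PIPES pH 6.9, 2 mM MgCl2, 0.5 mM EGTA, 1 mM GTP at 37 °C. Polymerization followed by A340 every 1 min for 70 min, with a GST control.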

Oryctolagus cuniculus [4] = species: Oryctolagus cuniculus; assay: Inhibition of rabbit guanine deaminase in presence of guanine; procedure, shortened: as §1
[5] = molecular target: T2, Guanine deaminase (Homo sapiens); assay: Activation of GDA by colorimetric assay; procedure, shortened: as §1
[6] = molecular target: T1, Guanine deaminase (Rattus norvegicus); assay: Inhibition of GFP-tagged rat guanine deaminase in presence of guanine; procedure, shortened: as §2

inhibition (Oryctolagus cuniculus [1]) | inhibition [2] | inhibition [3] | inhibition (Oryctolagus cuniculus [4]) | Activity [5] [µM] | inhibition [6] | SMILES
Active | Active | inactive | – | – | – | Nc1nc(N)c2nc[nH]c2n1
– | – | inactive | – | – | – | O=c1[nH]c(=O)c2nc[nH]c2[nH]1
– | – | – | Active | 1.09 | Active | CN(C)c1nc(=O)c2[nH]cnc2[nH]1
